From ChEMBL document CHEMBL1149812, “Synthesis of N-aryl-5-amino-4-cyanopyrazole derivatives as potent xanthine oxidase inhibitors” (Eur J Med Chem, 2008)

Assays:
NCI-H460 = experiment: Growth inhibition of human NCI-H460 cells after 48 hrs; type: functional; details: NCI-H460, 48 h
In short: (§1)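 SRB protein-stain assay following the NCI screening protocol. Cells kept adherent in RPMI-1640 with 5% heat-inactivated FBS, 2 mM glutamine and 50 µg/mL gentamicin at 37 °C under 5% CO2. Seeded at 7.5 × 10^4 cells/mL (NCI-H460) or 1.5 × 10^5 cells/mL (MCF-7, SF-268). Exposed 48 h to five concentrations, top 150 µM, DMSO ≤0.25%. […] Mean ± SEM of 1–6 experiments in duplicate.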

[1] = target: T1, Xanthine dehydrogenase/oxidase (Homo sapiens, UniProt P47989); experiment: Activity of xanthine oxidase assessed as change in absorbance per min at 10 uM in presence of xanthine
In short: (§2)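 Kinetic runs: xanthine oxidase (0.066 U/mL) in 50 mM potassium dihydrogen phosphate pH 7.4 preincubated 15 min at room temperature with inhibitor in DMSO (1% final). Started with xanthine at 100, 75, 50 or 25 µM plus 1 mM EDTA. Uric acid formation read at 295 nm over 2 min as ΔA/min. Vmax and Km taken from Lineweaver–Burk plots.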

[2] = target: T1, Xanthine dehydrogenase/oxidase; experiment: Activity of xanthine oxidase assessed as change in absorbance per min at 40 uM in presence of xanthine; in short: as §2
SF-268 = experiment: Growth inhibition of human SF268 cells after 48 hrs; type: functional; details: SF-268, 48 h; in short: as §1
MCF7 = experiment: Growth inhibition of human MCF7 cells after 48 hrs; type: functional; details: MCF7, 48 h; in short: as §1
[3] = target: T1, Xanthine dehydrogenase/oxidase; experiment: Inhibition of xanthine oxidase
In short: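 Enzyme preincubated 15 min at room temperature: xanthine oxidase 0.066 U/mL in 50 mM potassium dihydrogen phosphate pH 7.4 with compound in DMSO (1% final). Started with 100 µM xanthine plus 1 mM EDTA. Mean ± SEM of 3 experiments, each in triplicate.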

[4] = target: T1, Xanthine dehydrogenase/oxidase; experiment: Activity of xanthine oxidase assessed as change in absorbance per min at 0.1 uM in presence of xanthine; in short: as §2
[5] = target: T1, Xanthine dehydrogenase/oxidase; experiment: Activity of xanthine oxidase assessed as change in absorbance per min at 0.025 uM in presence of xanthine; in short: as §2
[6] = target: T1, Xanthine dehydrogenase/oxidase; experiment: Inhibition of xanthine oxidase at 100 uM

T1 sequence (P47989 whole entry): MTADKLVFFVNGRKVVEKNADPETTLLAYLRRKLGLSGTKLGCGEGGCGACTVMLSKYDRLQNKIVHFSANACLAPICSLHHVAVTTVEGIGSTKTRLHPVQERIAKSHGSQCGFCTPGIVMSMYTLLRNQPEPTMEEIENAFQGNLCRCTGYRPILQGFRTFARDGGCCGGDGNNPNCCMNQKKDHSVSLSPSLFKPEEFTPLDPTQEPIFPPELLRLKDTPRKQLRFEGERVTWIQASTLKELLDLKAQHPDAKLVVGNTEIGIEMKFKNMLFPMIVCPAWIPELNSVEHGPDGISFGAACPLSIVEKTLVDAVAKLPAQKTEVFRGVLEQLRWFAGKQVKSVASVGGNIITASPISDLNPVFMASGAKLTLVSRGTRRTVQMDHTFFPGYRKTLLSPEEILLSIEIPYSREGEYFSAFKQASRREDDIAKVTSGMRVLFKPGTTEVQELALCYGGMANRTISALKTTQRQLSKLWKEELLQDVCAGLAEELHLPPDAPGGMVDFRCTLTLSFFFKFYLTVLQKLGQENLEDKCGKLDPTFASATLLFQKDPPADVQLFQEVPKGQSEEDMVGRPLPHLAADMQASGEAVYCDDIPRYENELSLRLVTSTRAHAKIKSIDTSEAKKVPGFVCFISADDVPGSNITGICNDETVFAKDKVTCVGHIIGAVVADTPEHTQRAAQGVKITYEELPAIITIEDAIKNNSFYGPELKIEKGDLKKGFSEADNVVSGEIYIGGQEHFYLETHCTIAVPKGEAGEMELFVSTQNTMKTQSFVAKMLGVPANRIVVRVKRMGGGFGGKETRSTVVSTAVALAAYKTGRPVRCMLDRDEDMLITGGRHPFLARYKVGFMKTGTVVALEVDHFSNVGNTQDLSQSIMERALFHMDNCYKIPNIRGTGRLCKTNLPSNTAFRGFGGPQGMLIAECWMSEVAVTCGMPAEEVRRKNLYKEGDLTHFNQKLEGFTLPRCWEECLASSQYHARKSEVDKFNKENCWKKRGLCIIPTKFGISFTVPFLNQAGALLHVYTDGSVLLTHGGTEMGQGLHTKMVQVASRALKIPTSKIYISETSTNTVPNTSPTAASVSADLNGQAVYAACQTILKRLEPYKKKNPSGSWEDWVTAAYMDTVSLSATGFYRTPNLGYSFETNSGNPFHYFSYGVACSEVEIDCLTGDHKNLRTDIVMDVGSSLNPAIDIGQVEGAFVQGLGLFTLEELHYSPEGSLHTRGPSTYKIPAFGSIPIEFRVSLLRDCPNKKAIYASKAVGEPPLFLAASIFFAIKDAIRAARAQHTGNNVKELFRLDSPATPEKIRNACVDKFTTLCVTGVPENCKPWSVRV

| GI50 (NCI-H460) [µM] | GI50 (MCF7) [µM] | IC50 [3] [µM] | SMILES | GI50 (SF-268) [µM] | also measured |
| --- | --- | --- | --- | --- | --- |
| > 150 | > 150 | 37.9 | COC(=O)CNC(=O)c1ccc(-n2ncc(C#N)c2N)cc1 | > 150 | deltaA [1]: 0.23; deltaA [2]: 0.09 |
| > 150 | > 150 | 0.08 | COC(=O)CNC(=O)c1ccc(-n2ncc3c(N)ncnc32)cc1 | > 150 | deltaA [4]: 0.13; deltaA [5]: 0.16 |
| > 150 | > 150 | > 100 | Cc1ccc(-n2ncc(C#N)c2N)cc1 | > 150 | – |
| > 150 | > 150 | > 100 | COc1ccc(-n2ncc(C#N)c2N)cc1 | > 150 | – |
| – | – | 36.1 | N#Cc1cnn(-c2ccc(C(=O)O)cc2)c1N | – | deltaA [1]: 0.12; deltaA [2]: 0.08 |
| 128 | 64 | > 100 | N#Cc1cnn(-c2ccc([N+](=O)[O-])cc2)c1N | 135 | – |
| – | – | 0.4 | N#Cc1ccc(-n2ncc3c(N)ncnc32)cc1 | – | – |
| > 150 | > 150 | 19.6 | COc1ccc(-n2ncc3c(N)ncnc32)cc1 | > 150 | – |
| > 150 | > 150 | > 100 | N#Cc1cnn(-c2ccc(C(F)(F)F)cc2)c1N | > 150 | – |
| 0.094 | 0.0428 | – | COc1cccc2c1C(=O)c1c(O)c3c(c(O)c1C2=O)C[C@@](O)(C(=O)CO)C[C@@H]3O[C@H]1C[C@H](N)[C@H](O)[C@H](C)O1 [DOXORUBICIN] | 0.093 | – |
| > 150 | > 150 | 18.4 | CC(=O)OC[C@H]1O[C@@H](Nc2ncnc3c2cnn3-c2ccc(C(=O)O)cc2)[C@H](OC(C)=O)[C@@H](OC(C)=O)[C@@H]1OC(C)=O | > 150 | – |
| > 150 | > 150 | > 100 | N#Cc1ccc(-n2ncc(C#N)c2N)cc1 | > 150 | – |
| – | – | > 100 | CC(=O)OC[C@H]1O[C@@H](Nc2c(C#N)cnn2-c2ccc(C(=O)O)cc2)[C@H](OC(C)=O)[C@@H](OC(C)=O)[C@@H]1OC(C)=O | – | – |
| – | – | – | Oc1ncnc2[nH]ncc12 [ALLOPURINOL] | – | inhibition at 100 µM [6]: 96.3% |
| – | – | 2.2 | Nc1ncnc2c1cnn2-c1ccc([N+](=O)[O-])cc1 | – | – |
| – | – | 0.18 | Nc1ncnc2c1cnn2-c1ccc(C(F)(F)F)cc1 | – | – |
| – | – | 17.4 | Cc1ccc(-n2ncc3c(N)ncnc32)cc1 | – | – |
| – | – | 81 | Nc1ncnc2c1cnn2-c1ccc(C(=O)O)cc1 | – | – |

| SMILES | GI50 (NCI-H460) [µM] | GI50 (MCF7) [µM] | IC50 [3] [µM] | GI50 (SF-268) [µM] | also measured |
| --- | --- | --- | --- | --- | --- |
| N#Cc1cnn(-c2ccc(Cl)cc2)c1N | > 150 | > 150 | > 100 | > 150 | – |
